Data set [1] can be described thus: Cmax in mouse at 5 ug/kg. Format: ADME, organism-based. On the set-up: dose 5 ug/kg. The following applies: in vivo, 0.005 mg/kg.
Data set [2] in a line: AUC in mouse at 5 ug/kg. The class given is ADME, organism-based. The following applies: plasma, 0.005 mg/kg.
The subject of data set [3] is Mus musculus. Kind of data set: Hypercalcemic activity in CF1 mouse assessed as increase in plasma calcium level at 5 to 20 ug/kg, ip qd for 5 days measured after 96 hrs. The class given is functional, organism-based. The essentials:
(§1)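 Mice (n = 5/group) received daily intraperitoneal injections of agent or isopropanol vehicle at 5 or 20 μg/kg body weight for 5 days. Blood was taken before dosing (0 h) and at 24, 48, 72 and 96 h. Plasma calcium was read by Arsenazo III absorbance. Means ± SE; experiment repeated twice.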

The test system of data set [4] is Mus musculus. As to the kind of experiment: Toxicity in CF1 mouse assessed as mortality at 5 to 20 ug/kg, ip qd for 5 days. Format: organism-based. Particulars: in vivo, 120 h. The essentials: (§2)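 Mice in three groups (n = 5/group) received daily intraperitoneal injections of test agent, calcitriol, or isopropanol vehicle at 5 or 20 μg/kg body weight for 5 days. Survival was followed through the examination period, with blood sampled before dosing and at 24, 48, 72 and 96 h for plasma calcium (Arsenazo III absorbance). Liver, duodenum, lungs and kidneys were inspected macroscopically.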

Data set [5] deals with HN12. As to the kind of experiment: Antiproliferative activity against human HN12 cells assessed as decrease in cell number at 1 nM after 72 hrs by hemocytometeric analysis. The class given is functional, cell-based. In a few lines: (§3)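 Cells exposed to the test agent or isopropanol vehicle over 72 h, across 0.1–100 nM; proliferation expressed as percentage of vehicle. Experiments repeated at least three times per cell line; one-way ANOVA with Bonferroni post-test.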

Data set [6] is described as follows: Antiproliferative activity against human HN12 cells assessed as decrease in cell number after 72 hrs by WST assay. The class given is functional, cell-based. Particulars: HN12, 72 h.
Data set [7] deals with T98G. As to the kind of experiment: Antiproliferative activity against human T98G cells assessed as decrease in cell number after 72 hrs by WST assay. Format: functional, cell-based. The essentials:
as §3

For data set [8], the system named is T47D. Kind of data set: Antiproliferative activity against human T47D cells assessed as decrease in cell number after 72 hrs by WST assay. The class given is functional, cell-based.
A short description of data set [9]: Antiproliferative activity against mouse LM05e cells assessed as decrease in cell number after 72 hrs by WST assay. Format: functional, cell-based.
Data set [10] concerns T98G. As to the kind of experiment: Antiproliferative activity against human T98G cells harboring plasmid silencing VDR assessed as decrease in cell number at 10 nM after 72 hrs by WST assay. Format: functional, cell-based. In a few lines: (§4)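 T98G cells transfected with VDR-silencing shRNA plasmid or scrambled shRNA plasmid. 48 h after transfection, treated with 10 nM agent or vehicle, then counted 72 h after treatment. Triplicate wells, three independent experiments; mean ± SE. VDR knockdown was checked on lysates taken 48 h after transfection with 2 or 4 μg plasmid.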

Data set [11] has as its system T98G. Kind of data set: Antiproliferative activity against human T98G cells harboring scrambled shRNA assessed as decrease in cell number at 10 nM after 72 hrs by WST assay. The class given is functional, cell-based. The essentials:
as §4

In data set [12] the test system is Mus musculus. As to the kind of experiment: Hypercalcemic activity in CF1 mouse assessed as increase in plasma calcium level at 5 ug/kg, ip qd for 5 days measured after 96 hrs. Format: functional, organism-based. The essentials:
as §1

For data set [13], the system named is Mus musculus. Kind of data set: Toxicity in CF1 mouse assessed as mortality at 5 ug/kg, ip qd for 5 days. The class given is organism-based. Particulars: in vivo, 0.005 mg/kg, 120 h. The essentials:
as §2

Data set [14] concerns Mus musculus. Kind of data set: Hypercalcemic activity in CF1 mouse assessed as increase in plasma calcium level at 20 ug/kg, ip qd for 5 days measured after 96 hrs. The class given is functional, organism-based. In a few lines: as §1
Data set [15] has as its system Mus musculus. As to the kind of experiment: Toxicity in CF1 mouse assessed as mortality at 20 ug/kg, ip qd for 5 days. Particulars: in vivo, 0.02 mg/kg, 120 h. Format: organism-based. The essentials:
as §2

Data set [16] deals with Mus musculus. Kind of data set: Toxicity in CF1 mouse assessed as morphological alterations in liver at 5 to 20 ug/kg, ip qd for 5 days measured after 15 days. The following applies: in vivo, 360 h. The class given is organism-based. In a few lines: (§5)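 Mice dosed intraperitoneally once daily for 5 days at 5 or 20 μg/kg in isopropanol vehicle. Liver, duodenum, lungs and kidneys were inspected visually for macroscopic morphological alterations after treatment.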

The subject of data set [17] is Mus musculus. Kind of data set: Toxicity in CF1 mouse assessed as morphological alterations in duodenum at 5 to 20 ug/kg, ip qd for 5 days measured after 15 days. Format: organism-based. The following applies: in vivo, 360 h. The essentials:
as §5

Data set [18] deals with Mus musculus. Kind of data set: Toxicity in CF1 mouse assessed as morphological alterations in lung at 5 to 20 ug/kg, ip qd for 5 days measured after 15 days. The class given is organism-based. The following applies: in vivo, 360 h. In a few lines: as §5
Data set [19] deals with Mus musculus. As to the kind of experiment: Toxicity in CF1 mouse assessed as morphological alterations in kidney at 5 to 20 ug/kg, ip qd for 5 days measured after 15 days. Format: organism-based. The following applies: in vivo, 360 h. In a few lines: as §5
For data set [20], the system named is HCT-116. As to the kind of experiment: Antiproliferative activity against human HCT116 cells assessed as decrease in cell survival at 0.1 to 100 nM after 72 hrs by WST1 assay. Format: functional, cell-based. In a few lines: as §3
On the technique in general: Formazan colour is commonly taken as a measure of viable cells.

Data set [21] relates to LM3. As to the kind of experiment: Antiproliferative activity against mouse LM3 cells assessed as decrease in cell survival at 0.1 to 100 nM after 72 hrs by WST1 assay. The class given is functional, cell-based. In a few lines:
as §3

The subject of data set [22] is SVEC vGPCR (Mouse). Kind of data set: Antiproliferative activity against mouse SVEC vGPCR cells assessed as decrease in cell number after 72 hrs by WST assay.

pIC50: −log10 of the molar value. Activity calls are given as the source filed them. No cut-off for these calls is given here.

Broadly, the Cmax is the maximum level reached in the sampled fluid or tissue. Usually AUC stands for the area under the concentration-time curve, a measure of exposure. Low values mean less exposure, high ones more exposure. A word on the pIC50: it is the negative decadic logarithm of the IC50, by convention in mol/L.

For `C=C1/C(=C\C=C2/CCC[C@]3(C)[C@@H]([C@H](C)CCCC(C)(C)O)CC[C@@H]23)C[C@@H](O)C[C@@H]1O` [CALCITRIOL], in [1], the Cmax is > 10 ng/mL. Moreover, the AUC in data set [2] was > 40 ng·h/mL. For the same molecule, the result in data set [3] was Active. In addition, the Activity entry in data set [4] was “Toxic”.

In the case of `C=C1/C(=C\C=C2/CCC[C@]3(C)[C@@H]([C@H](C)CC#CP(=O)(OCC)OCC)CC[C@@H]23)C[C@@H](O)C[C@@H]1O`, the result in data set [5], in data set [10] and in [11] was Active. In addition, the pIC50 in data set [6] was 7.65; in data set [7], 7.44; in data set [8], 8.32; in data set [9], 8.77; in data set [22], 6.95. In addition, the outcome in data set [12], in [14], in data set [20] and in [21] was inactive. The Activity result in data set [13], in data set [15], in data set [16], in [17], in data set [18] and in data set [19] was “Non-toxic” throughout.
